ChEMBL document CHEMBL5678802, “Small-molecule p21-activated kinase inhibitor PF-3758309 is a potent inhibitor of oncogenic signaling and tumor growth” (Proc Natl Acad Sci U S A, 2010)
The source made the active and inactive calls. The rule behind the calls is not given here.

How the values were obtained:
SW-620 = experiment: Antiproliferative activity against human SW620 cells assessed as inhibition of cell proliferation incubated for 3 days by CellTiter-Glo Luminescent Cell Viability Assay; type: functional, cell-based; conditions: SW-620, 72 h
How it was run: (§1)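 Cells of each line were plated in 384-well plates on day 1 and exposed to compound from day 2 for 3 days. On day 5 all medium was aspirated. Viable cell number was read by CellTiter-Glo luminescence, which quantifies cellular ATP.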

Caco-2 = experiment: Antiproliferative activity against human Caco-2 cells assessed as inhibition of cell proliferation incubated for 3 days by CellTiter-Glo Luminescent Cell Viability Assay; type: functional, cell-based; conditions: Caco-2, 72 h
How it was run: (§2)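 Cancer cell lines seeded in 384-well plates on day 1; compound added on day 2 and left for 3 days. On day 5 all medium was aspirated, and viable cells were quantified by CellTiter-Glo luminescence, which measures cellular ATP. Dose-dependent effects on proliferation were determined.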

DLD-1 = experiment: Antiproliferative activity against human DLD-1 cells assessed as inhibition of cell proliferation incubated for 3 days by CellTiter-Glo Luminescent Cell Viability Assay; type: functional, cell-based; conditions: DLD-1, 72 h; how it was run: as §2
NCI-H82 = experiment: Antiproliferative activity against human NCI-H82 cells assessed as inhibition of cell proliferation incubated for 3 days by CellTiter-Glo Luminescent Cell Viability Assay; type: functional, cell-based; conditions: NCI-H82, 72 h; how it was run: as §1
Calu-6 = experiment: Antiproliferative activity against human Calu-6 cells assessed as inhibition of cell proliferation incubated for 3 days by CellTiter-Glo Luminescent Cell Viability Assay; type: functional, cell-based; conditions: Calu-6, 72 h; how it was run: as §2
[1] = Antiproliferative activity against human PaTu 8902 cells assessed as inhibition of cell proliferation incubated for 3 days by CellTiter-Glo Luminescent Cell Viability Assay; type: functional, cell-based; conditions: PaTu 8902, 72 h; how it was run: as §1
PANC-03-27 = experiment: Antiproliferative activity against human PANC-03-27 cells assessed as inhibition of cell proliferation incubated for 3 days by CellTiter-Glo Luminescent Cell Viability Assay; type: functional, cell-based; conditions: PANC-03-27, 72 h; how it was run: as §1
Hs 766 = experiment: Antiproliferative activity against human Hs766T cells assessed as inhibition of cell proliferation incubated for 3 days by CellTiter-Glo Luminescent Cell Viability Assay; type: functional, cell-based; conditions: Hs 766, 72 h; how it was run: as §2
HCC4006 = experiment: Inhibition of anchorage independent cell growth in human HCC4006 cells incubated for 6 days by Alamar blue reagent based fluorescence plate reader analysis; type: functional; conditions: HCC4006, 144 h
NCI-H1437 = experiment: Inhibition of anchorage independent cell growth in human NCI-H1437 cells incubated for 6 days by Alamar blue reagent based fluorescence plate reader analysis; type: functional; conditions: NCI-H1437, 144 h
NCI-H2170 = experiment: Inhibition of anchorage independent cell growth in human NCI-H2170 cells incubated for 6 days by Alamar blue reagent based fluorescence plate reader analysis; type: functional; conditions: NCI-H2170, 144 h
MDA-MB-436 = experiment: Antiproliferative activity against human MDA-MB-436 cells assessed as inhibition of cell proliferation incubated for 3 days by CellTiter-Glo Luminescent Cell Viability Assay; type: functional, cell-based; conditions: MDA-MB-436, 72 h; how it was run: as §2
HCC1395 = experiment: Antiproliferative activity against human HCC1395 cells assessed as inhibition of cell proliferation incubated for 3 days by CellTiter-Glo Luminescent Cell Viability Assay; type: functional, cell-based; conditions: HCC1395, 72 h; how it was run: as §2
[2] = target: Ribosomal protein S6 kinase alpha-1 (Homo sapiens, UniProt Q15418); experiment: Inhibition of human RSK1 in presence of ATP relative to control; conditions: concentration not given here
[3] = target: T1, Protein kinase C beta type (Homo sapiens, UniProt P05771); experiment: Inhibition of human PKCbeta-II in presence of ATP relative to control; conditions: concentration not given here
Target sequence in this assay (P05771 2-671 limits assumed): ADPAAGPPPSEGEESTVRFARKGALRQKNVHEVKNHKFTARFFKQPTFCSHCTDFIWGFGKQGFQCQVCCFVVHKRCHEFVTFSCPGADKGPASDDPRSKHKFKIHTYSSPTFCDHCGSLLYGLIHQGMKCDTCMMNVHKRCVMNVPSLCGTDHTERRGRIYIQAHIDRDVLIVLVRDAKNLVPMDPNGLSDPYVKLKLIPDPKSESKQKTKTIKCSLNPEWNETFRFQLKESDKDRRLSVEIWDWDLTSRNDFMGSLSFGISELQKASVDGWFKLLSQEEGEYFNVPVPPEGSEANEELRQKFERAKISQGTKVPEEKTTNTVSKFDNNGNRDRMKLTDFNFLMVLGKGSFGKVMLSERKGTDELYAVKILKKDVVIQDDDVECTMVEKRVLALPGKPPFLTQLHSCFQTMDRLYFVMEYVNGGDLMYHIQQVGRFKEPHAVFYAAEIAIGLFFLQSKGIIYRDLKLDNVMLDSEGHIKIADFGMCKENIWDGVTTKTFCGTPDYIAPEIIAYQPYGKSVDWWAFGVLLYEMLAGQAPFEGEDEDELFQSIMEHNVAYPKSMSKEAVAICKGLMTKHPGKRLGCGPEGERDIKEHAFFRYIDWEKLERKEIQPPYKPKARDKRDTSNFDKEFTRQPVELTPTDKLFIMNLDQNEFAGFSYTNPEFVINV

[4] = target: Proto-oncogene tyrosine-protein kinase Src (Homo sapiens, UniProt P12931); experiment: Inhibition of human SRC in presence of ATP relative to control; conditions: concentration not given here
[5] = target: Tyrosine-protein kinase Yes (Homo sapiens, UniProt P07947); experiment: Inhibition of human YES1 assessed as inhibition constant in presence of ATP
[6] = target: Protein kinase C theta type (Homo sapiens, UniProt Q04759); experiment: Inhibition of human PKCtheta in presence of ATP
[7] = target: T1, Protein kinase C beta type; experiment: Inhibition of human PKCbeta-II in presence of ATP
Target sequence in this assay (P05771 whole entry): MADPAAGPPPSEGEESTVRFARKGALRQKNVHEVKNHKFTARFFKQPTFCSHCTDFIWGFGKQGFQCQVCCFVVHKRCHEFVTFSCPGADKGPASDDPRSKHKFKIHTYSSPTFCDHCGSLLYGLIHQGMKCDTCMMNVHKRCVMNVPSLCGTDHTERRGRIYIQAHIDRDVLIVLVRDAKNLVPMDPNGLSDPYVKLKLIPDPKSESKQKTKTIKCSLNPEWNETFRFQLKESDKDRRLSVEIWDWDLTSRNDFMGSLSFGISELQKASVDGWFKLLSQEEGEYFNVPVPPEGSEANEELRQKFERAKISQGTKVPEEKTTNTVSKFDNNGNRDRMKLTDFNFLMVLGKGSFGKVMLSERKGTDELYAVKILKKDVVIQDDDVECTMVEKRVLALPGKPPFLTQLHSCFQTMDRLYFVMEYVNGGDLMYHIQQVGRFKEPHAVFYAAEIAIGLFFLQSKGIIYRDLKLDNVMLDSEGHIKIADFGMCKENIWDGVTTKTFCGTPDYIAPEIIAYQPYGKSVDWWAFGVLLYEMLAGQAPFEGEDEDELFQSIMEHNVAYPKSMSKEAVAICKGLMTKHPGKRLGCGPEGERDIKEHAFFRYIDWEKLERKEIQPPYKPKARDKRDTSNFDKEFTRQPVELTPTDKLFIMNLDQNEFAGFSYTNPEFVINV

[8] = target: Ribosomal protein S6 kinase alpha-3 (Homo sapiens, UniProt P51812); experiment: Inhibition of human RSK2 in presence of ATP by cellular assay
[9] = target: Serine/threonine-protein kinase Chk2 (Homo sapiens, UniProt O96017); experiment: Inhibition of human CHK2 in presence of ATP by cellular assay
[10] = target: RAC-gamma serine/threonine-protein kinase (Homo sapiens, UniProt Q9Y243); experiment: Inhibition of human AKT3 in presence of ATP by cellular assay
[11] = target: Tyrosine-protein kinase Fgr (Homo sapiens, UniProt P09769); experiment: Inhibition of human FGR in presence of ATP by cellular assay
HCT-116 [12] = experiment: Induction of cell cycle arrest in human HCT-116 cells assessed as accumulation of cells at S phase at 100 nM measured after 48 hrs by fluorescence activated cell sorter analysis (reference value: 26.15%); type: functional
MDA-MB-231 = experiment: Antitumor activity against human MDA-MB-231 cells xenografted in nude mouse assessed as tumor growth inhibition at 20 mg/kg, po administered once daily for 9 to 18 days relative to control; type: functional; conditions: time 9-18 day, read-out: TGI
[13] = Drug concentration in nude mouse plasma xenografted with human HCT-116 cells at 3.3 mg/kg administered via pump for 9 days by LC-MS/MS analysis; type: ADME, organism-based; conditions: time 9 day
HCT-116 [14] = experiment: Antitumor activity against human HCT-116 cells xenografted in nude mouse assessed as reduction in BAD phosphorylation at S112 residue at 15 to 150 mg/kg/day administered via pump for 18 hrs by Reverse-Phase protein array analysis; type: functional, organism-based; conditions: dose 15-150 mg/kg/day

Serine/threonine-protein kinase Chk2, sequence (O96017 whole entry): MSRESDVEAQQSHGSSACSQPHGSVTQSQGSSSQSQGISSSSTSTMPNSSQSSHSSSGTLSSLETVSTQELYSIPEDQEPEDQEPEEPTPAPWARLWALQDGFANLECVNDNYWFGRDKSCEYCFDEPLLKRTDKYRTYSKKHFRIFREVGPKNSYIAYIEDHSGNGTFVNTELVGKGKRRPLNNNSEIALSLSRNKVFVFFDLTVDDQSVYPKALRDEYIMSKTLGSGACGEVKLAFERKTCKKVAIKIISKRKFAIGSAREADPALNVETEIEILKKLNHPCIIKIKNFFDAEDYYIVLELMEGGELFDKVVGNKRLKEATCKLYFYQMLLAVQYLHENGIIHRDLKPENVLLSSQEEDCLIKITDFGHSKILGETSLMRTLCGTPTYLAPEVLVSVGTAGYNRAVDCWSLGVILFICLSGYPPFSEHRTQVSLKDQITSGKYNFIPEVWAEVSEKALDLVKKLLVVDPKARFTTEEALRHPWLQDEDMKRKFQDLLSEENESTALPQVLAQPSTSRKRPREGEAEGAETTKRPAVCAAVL
RAC-gamma serine/threonine-protein kinase, sequence (Q9Y243 whole entry): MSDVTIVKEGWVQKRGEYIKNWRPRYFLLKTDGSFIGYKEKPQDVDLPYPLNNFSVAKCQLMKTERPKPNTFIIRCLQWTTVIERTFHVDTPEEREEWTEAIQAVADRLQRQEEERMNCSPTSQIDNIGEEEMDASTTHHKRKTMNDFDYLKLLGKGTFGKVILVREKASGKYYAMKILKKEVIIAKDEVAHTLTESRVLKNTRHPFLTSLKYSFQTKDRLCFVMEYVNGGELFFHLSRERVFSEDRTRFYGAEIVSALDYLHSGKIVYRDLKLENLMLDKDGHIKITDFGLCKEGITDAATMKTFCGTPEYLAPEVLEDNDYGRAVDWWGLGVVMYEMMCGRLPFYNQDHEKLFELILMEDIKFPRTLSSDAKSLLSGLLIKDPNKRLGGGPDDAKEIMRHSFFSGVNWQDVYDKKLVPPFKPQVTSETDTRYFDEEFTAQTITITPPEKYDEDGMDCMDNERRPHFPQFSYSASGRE
Tyrosine-protein kinase Yes, sequence (P07947 whole entry): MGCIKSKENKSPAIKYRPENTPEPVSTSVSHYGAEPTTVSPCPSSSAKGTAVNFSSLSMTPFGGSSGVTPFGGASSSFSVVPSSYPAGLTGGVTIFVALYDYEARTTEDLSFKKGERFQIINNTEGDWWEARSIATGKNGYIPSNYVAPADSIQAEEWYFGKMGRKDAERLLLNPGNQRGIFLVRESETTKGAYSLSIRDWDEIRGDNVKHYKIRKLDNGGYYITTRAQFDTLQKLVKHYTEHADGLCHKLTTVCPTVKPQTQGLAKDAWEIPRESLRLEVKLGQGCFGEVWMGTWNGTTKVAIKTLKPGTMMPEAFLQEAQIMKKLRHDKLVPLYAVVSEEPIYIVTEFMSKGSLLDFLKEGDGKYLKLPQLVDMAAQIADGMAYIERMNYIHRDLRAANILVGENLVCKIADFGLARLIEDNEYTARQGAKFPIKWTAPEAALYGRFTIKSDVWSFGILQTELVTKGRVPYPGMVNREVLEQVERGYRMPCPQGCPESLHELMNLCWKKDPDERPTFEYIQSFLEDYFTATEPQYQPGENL
Ribosomal protein S6 kinase alpha-1, sequence (Q15418 whole entry): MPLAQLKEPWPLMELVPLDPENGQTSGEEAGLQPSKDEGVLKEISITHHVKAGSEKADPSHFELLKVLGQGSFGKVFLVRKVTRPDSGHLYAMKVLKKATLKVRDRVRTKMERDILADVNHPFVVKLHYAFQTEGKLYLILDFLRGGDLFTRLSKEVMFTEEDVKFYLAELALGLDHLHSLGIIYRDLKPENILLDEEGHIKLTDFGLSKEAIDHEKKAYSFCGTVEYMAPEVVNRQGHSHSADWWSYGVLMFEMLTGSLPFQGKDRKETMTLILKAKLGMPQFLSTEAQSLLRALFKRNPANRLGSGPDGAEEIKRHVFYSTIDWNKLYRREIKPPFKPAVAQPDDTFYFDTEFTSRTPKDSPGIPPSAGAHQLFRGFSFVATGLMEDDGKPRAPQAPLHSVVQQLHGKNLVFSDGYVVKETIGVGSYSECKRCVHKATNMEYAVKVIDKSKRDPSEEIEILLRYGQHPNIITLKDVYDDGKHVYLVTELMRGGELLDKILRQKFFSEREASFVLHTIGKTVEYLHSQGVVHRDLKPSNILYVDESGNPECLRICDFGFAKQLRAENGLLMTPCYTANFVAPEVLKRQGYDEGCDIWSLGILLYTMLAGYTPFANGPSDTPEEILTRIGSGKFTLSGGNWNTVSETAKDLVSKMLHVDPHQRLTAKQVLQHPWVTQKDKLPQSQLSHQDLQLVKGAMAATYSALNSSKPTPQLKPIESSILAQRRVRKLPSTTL
Protein kinase C theta type, sequence (Q04759 whole entry): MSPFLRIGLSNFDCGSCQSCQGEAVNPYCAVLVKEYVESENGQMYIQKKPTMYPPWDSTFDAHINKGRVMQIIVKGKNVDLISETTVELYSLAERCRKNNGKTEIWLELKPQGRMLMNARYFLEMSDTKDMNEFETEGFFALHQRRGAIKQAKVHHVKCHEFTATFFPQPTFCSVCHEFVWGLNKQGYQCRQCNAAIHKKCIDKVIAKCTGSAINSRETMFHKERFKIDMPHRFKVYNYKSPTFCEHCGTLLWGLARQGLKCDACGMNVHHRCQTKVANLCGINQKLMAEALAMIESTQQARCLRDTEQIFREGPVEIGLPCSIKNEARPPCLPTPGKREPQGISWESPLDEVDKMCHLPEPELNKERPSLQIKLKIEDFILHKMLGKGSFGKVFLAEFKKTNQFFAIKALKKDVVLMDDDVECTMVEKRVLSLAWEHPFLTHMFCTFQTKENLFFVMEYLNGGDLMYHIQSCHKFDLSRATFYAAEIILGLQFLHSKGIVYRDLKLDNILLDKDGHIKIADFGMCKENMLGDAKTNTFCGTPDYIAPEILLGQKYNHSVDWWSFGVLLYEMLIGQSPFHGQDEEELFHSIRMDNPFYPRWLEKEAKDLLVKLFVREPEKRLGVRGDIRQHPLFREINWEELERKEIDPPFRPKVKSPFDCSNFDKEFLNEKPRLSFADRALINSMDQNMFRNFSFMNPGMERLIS
Proto-oncogene tyrosine-protein kinase Src, sequence (P12931 2-536 limits assumed): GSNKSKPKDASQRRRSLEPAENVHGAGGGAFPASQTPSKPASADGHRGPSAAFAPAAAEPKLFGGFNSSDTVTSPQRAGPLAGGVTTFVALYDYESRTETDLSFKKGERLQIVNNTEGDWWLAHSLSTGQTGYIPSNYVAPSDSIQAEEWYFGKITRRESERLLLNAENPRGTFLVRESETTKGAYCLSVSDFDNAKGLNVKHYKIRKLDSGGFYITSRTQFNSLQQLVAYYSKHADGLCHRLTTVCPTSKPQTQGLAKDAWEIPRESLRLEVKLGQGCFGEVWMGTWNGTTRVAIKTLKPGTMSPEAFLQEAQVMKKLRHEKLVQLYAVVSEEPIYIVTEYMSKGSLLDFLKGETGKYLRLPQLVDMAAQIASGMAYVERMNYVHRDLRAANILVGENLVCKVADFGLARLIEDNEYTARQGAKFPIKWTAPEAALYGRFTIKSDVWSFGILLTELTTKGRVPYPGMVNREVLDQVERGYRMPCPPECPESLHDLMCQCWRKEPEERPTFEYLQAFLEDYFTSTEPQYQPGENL

IC50 (SW-620): 5.7 nM | IC50 (Caco-2): 10000 nM | IC50 (DLD-1): 10000 nM | IC50 (NCI-H82): 2.1 nM | IC50 (Calu-6): 7.3 nM | IC50 (PANC-03-27): 32 nM | IC50 (HCC4006): 3.79 nM | IC50 (NCI-H1437): 4.8 nM | IC50 (NCI-H2170): 6.04 nM | IC50 (MDA-MB-436): 0.79 nM | IC50 (HCC1395): 1.6 nM | inhibition [2]: 101% | inhibition [3]: 90% | inhibition [4]: 96% | Ki [5]: 43 nM | IC50 [6]: 28 nM | IC50 [7]: 156 nM | IC50 [8]: 171 nM | IC50 [9]: 302 nM | IC50 [10]: 3600 nM | IC50 [11]: 4680 nM | concentration at 216 h [13]: 37 ng/mL
Structure (SMILES): Cc1nc(Nc2n[nH]c3c2CN(C(=O)N[C@H](CN(C)C)c2ccccc2)C3(C)C)c2sccc2n1 [PF-03758309]
IC50 [1]: 27 nM | IC50 (Hs 766): 416 nM | Activity (HCT-116 [12]): 14.37% | inhibition in vivo at 20 mg/kg (MDA-MB-231): 89% | Activity (HCT-116 [14]): Active
